Measured values from ChEMBL document CHEMBL1123011, “Isoxazoles with antipicornavirus activity” (1985).
Values after ≈ are worked out from the molar mass of the structure shown. Active and inactive are the calls of the source. The calls are words filed in the database; no cut-off is given here.

How the values were obtained:
Poliovirus 3 = test: Minimum inhibitory concentration of compound in vitro against poliovirus-3; assay type: functional; conditions: Enterovirus C
Enterovirus [1] = test: Effect on plaque production by Human Rhinovirus serotype 75; assay type: functional
In short: (§1)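 HeLa (Ohio) monolayers (day-old, 90%) were infected at about 80 pfu/well and adsorbed at least 1 h at 33 °C in 2% CO2. After 3 days at 33 °C they were fixed with formaldehyde and stained with crystal violet. MIC was the concentration giving 50% fewer plaques.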

Mus musculus [2] = test: Effect of compound on Poliovirus induced paralysis and death in mice when administered orally with placebo mg/kg.; assay type: functional
In short: (§2)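 ICR Buckberg mice (18–21 g) were infected intracerebrally with polio-2 (MEF strain). Compound was given orally bid at 31–250 mg/kg: 1 h before infection, 2 h after, then twice daily for 13 days. Placebo and nonmedicated groups served as controls, with 30 mice per group. Flaccid paralysis and death were scored and survivors counted when the test ended on day 20.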

Enterovirus [3] = test: Effect on plaque production by Human Rhinovirus serotype 41; NA=Not active; assay type: functional, organism-based; in short: as §1
Enterovirus [4] = test: Effect on plaque production by Human Rhinovirus serotype 15 (seven most common serotypes); assay type: functional; in short: as §1
Enterovirus [5] = test: Effect on plaque production by Human Rhinovirus serotype 33; assay type: functional; in short: as §1
Mus musculus [6] = test: Effect of compound on number of survivors per 30 mice at nonmed mg/kg; assay type: functional; in short: as §2
Enterovirus [7] = test: Effect on plaque production by Human Rhinovirus serotype 5; assay type: functional; in short: as §1
Mus musculus [8] = test: Effect of compound on Poliovirus induced paralysis and death in mice when administered orally with dose 125 mg/kg.; assay type: functional; conditions: route oral; in short: as §2
Mus musculus [9] = test: Effect of compound on Poliovirus induced paralysis and death in mice when administered orally with dose 63 mg/kg.; assay type: functional; conditions: route oral; in short: as §2
Echovirus E9 = test: Minimum inhibitory concentration of compound in vitro against echovirus-9; assay type: functional; conditions: Enterovirus B
In short: (§3)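 Plaque reduction on day-old HeLa (Ohio) monolayers, about 80 pfu/well. Drug was serially diluted twofold from a 10 mg/mL Me2SO stock into an M-199/10% calf serum/agarose overlay, applied in duplicate after virus adsorption. Plaques were counted after 3 days in 2% CO2, following formaldehyde fixation and crystal violet staining. MIC was the concentration producing 50% plaque reduction.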

Enterovirus [10] = test: Effect on plaque production by Human Rhinovirus serotype 89; assay type: functional; in short: as §1
Enterovirus [11] = test: Effect on plaque production by Human Rhinovirus serotype 31 (seven most common serotypes); assay type: functional; in short: as §1
Mus musculus [12] = test: Effect of compound on number of survivors per 30 mice at dose 125 mg/kg; assay type: functional; in short: as §2
Enterovirus [13] = test: Effect on plaque production by Human Rhinovirus serotype 21; assay type: functional; in short: as §1
Enterovirus [14] = test: Effect on plaque production by Human Rhinovirus serotype 18; assay type: functional; in short: as §1
Enterovirus [15] = test: Effect on plaque production by Human Rhinovirus serotype 22; assay type: functional; in short: as §1
Enterovirus [16] = test: Effect on plaque production by Human Rhinovirus serotype 86; assay type: functional; in short: as §1
Enterovirus [17] = test: Effect on plaque production by Human Rhinovirus serotype 36; assay type: functional; in short: as §1
Enterovirus [18] = test: Effect on plaque production by Human Rhinovirus serotype 1A (seven most common serotypes); assay type: functional; in short: as §1
Mus musculus [19] = test: Effect of compound on Poliovirus induced paralysis and death in mice when administered orally with nonmed mg/kg.; assay type: functional; in short: as §2
Mus musculus [20] = test: Effect of compound on number of survivors per 30 mice at dose 63 mg/kg; assay type: functional; in short: as §2
Enterovirus [21] = test: Effect on plaque production by Human Rhinovirus serotype 13; assay type: functional; in short: as §1
rhinovirus A2 [22] = test: In vitro anti-picornavirus activity against Rhinovirus type-2.; assay type: functional; conditions: Rhinovirus A
In short: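 HeLa (Ohio) monolayers (day-old, 90%) were infected at about 80 pfu/well and adsorbed at least 1 h at 33 °C in 2% CO2. After 3 days at 33 °C they were fixed with formaldehyde and stained with crystal violet.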

Enterovirus [23] = test: Effect on plaque production by Human Rhinovirus serotype 72; NA=Not active; assay type: functional, organism-based; in short: as §1
Enterovirus [24] = test: Effect on plaque production by Human Rhinovirus serotype 50; assay type: functional; in short: as §1
Mus musculus [25] = test: Effect of compound on number of survivors per 30 mice at dose 250 mg/kg; assay type: functional; in short: as §2
Echovirus E11 = test: Minimum inhibitory concentration of compound in vitro against echovirus-11; assay type: functional; conditions: Enterovirus B; in short: as §3
Enterovirus [26] = test: Effect on plaque production by Human Rhinovirus serotype 39; assay type: functional; in short: as §1
Enterovirus [27] = test: Effect on plaque production by Human Rhinovirus serotype 29; assay type: functional; in short: as §1
Enterovirus [28] = test: Effect on plaque production by Human Rhinovirus serotype 29 (seven most common serotypes); assay type: functional; in short: as §1
[29] = Maximum testable level of compound was evaluated; assay type: functional
In short: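 In the HeLa (Ohio) plaque-overlay system, Me2SO-solubilized compound was twofold serially diluted into the agarose overlay. Uninfected cell controls were run alongside and cells were stained with crystal violet after 3 days. The maximum testable level was taken as the concentration below which no cytotoxic effects were seen.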

Enterovirus [30] = test: Effect on plaque production by Human Rhinovirus serotype 2; assay type: functional; in short: as §1
Mus musculus [31] = test: Effect of compound on Poliovirus induced paralysis and death in mice when administered orally with 31 mg/kg.; assay type: functional; conditions: route oral; in short: as §2
Mus musculus [32] = test: Effect of compound on number of survivors per 30 mice at placebo mg/kg; assay type: functional; in short: as §2
Mus musculus [33] = test: Effect of compound on Poliovirus induced paralysis and death in mice when administered orally with dose 250 mg/kg.; assay type: functional; conditions: route oral; in short: as §2
Enterovirus [34] = test: Effect on plaque production by Human Rhinovirus serotype 4 (seven most common serotypes); NA=Not active; assay type: functional, organism-based; in short: as §1
Enterovirus [35] = test: Effect on plaque production by Human Rhinovirus serotype 49; assay type: functional; in short: as §1
Enterovirus [36] = test: Effect on plaque production by Human Rhinovirus serotype 1B (seven most common serotypes); assay type: functional; in short: as §1
Enterovirus [37] = test: Effect on plaque production by Human Rhinovirus serotype 3; assay type: functional; in short: as §1
Enterovirus [38] = test: Effect on plaque production by Human Rhinovirus serotype 14; assay type: functional; in short: as §1
rhinovirus A2 [39] = test: Minimum inhibitory concentration of compound in vitro against rhinovirus-2; assay type: functional, rhinovirus type-2; conditions: Rhinovirus A; in short: as §1
Enterovirus [40] = test: Effect on plaque production by Human Rhinovirus serotype 61; assay type: functional; in short: as §1
Enterovirus [41] = test: Effect on plaque production by Human Rhinovirus serotype 16; assay type: functional; in short: as §1
Poliovirus 2 [42] = test: Minimum inhibitory concentration of compound in vitro against poliovirus-2; assay type: functional; conditions: Enterovirus C
In short: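 Plaque-reduction assay on day-old HeLa (Ohio) monolayers at 90% confluence, infected with polio-2 at ca. 80 pfu/well. Adsorption was at least 1 h at 37 °C in 2% CO2. Cells were then overlaid in duplicate with drug in M-199/calf serum/agarose (Me2SO stock at 10 mg/mL, twofold dilutions) and held 3 days. Plaques were fixed with formaldehyde, stained with crystal violet and counted. MIC is the concentration giving 50% plaque reduction.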

Poliovirus 2 [43] = test: In vitro anti-picornavirus activity against Poliovirus type-2.; assay type: functional; conditions: Enterovirus C
Mus musculus [44] = test: Effect of compound on number of survivors per 30 mice at dose 31 mg/kg; assay type: functional; in short: as §2

Structure (SMILES): COc1ccc(OCCCCCCCc2cc(C)no2)c(Cl)c1
- MIC (Poliovirus 3): 0.08 µg/mL (≈ 0.237 µM)
- MIC (Enterovirus [1]): 4.1 µg/mL (≈ 12.1 µM)
- Survival (Mus musculus [2]): 22%
- MIC (Enterovirus [3]): inactive
- MIC (Enterovirus [4]): 0.44 µg/mL (≈ 1.3 µM)
- MIC (Enterovirus [5]): 0.05 µg/mL (≈ 0.148 µM)
- Survivors (Mus musculus [6]): 7
- MIC (Enterovirus [7]): 5.8 µg/mL (≈ 17.2 µM)
- survival at 125 mg/kg (Mus musculus [8]): 73%
- survival at 63 mg/kg (Mus musculus [9]): 67%
- MIC (Echovirus E9): 0.15 µg/mL (≈ 0.444 µM)
- MIC (Enterovirus [10]): 0.03 µg/mL (≈ 0.0888 µM)
- MIC (Enterovirus [11]): 0.53 µg/mL (≈ 1.57 µM)
- Survivors (Mus musculus [12]): 22
- MIC (Enterovirus [13]): 0.01 µg/mL (≈ 0.0296 µM)
- MIC (Enterovirus [14]): 1.5 µg/mL (≈ 4.44 µM)
- MIC (Enterovirus [15]): 0.1 µg/mL (≈ 0.296 µM)
- MIC (Enterovirus [16]): 0.25 µg/mL (≈ 0.74 µM)
- MIC (Enterovirus [17]): 0.04 µg/mL (≈ 0.118 µM)
- MIC (Enterovirus [18]): 0.29 µg/mL (≈ 0.858 µM)
- Survival (Mus musculus [19]): 22%
- Survivors (Mus musculus [20]): 20
- MIC (Enterovirus [21]): 1.9 µg/mL (≈ 5.62 µM)
- MIC (rhinovirus A2 [22]): 0.04 µg/mL (≈ 0.118 µM)
- MIC (Enterovirus [23]): inactive
- MIC (Enterovirus [24]): 0.13 µg/mL (≈ 0.385 µM)
- Survivors (Mus musculus [25]): 28
- MIC (Echovirus E11): 0.04 µg/mL (≈ 0.118 µM)
- MIC (Enterovirus [26]): 0.07 µg/mL (≈ 0.207 µM)
- MIC (Enterovirus [27]): 3.1 µg/mL (≈ 9.18 µM)
- MIC (Enterovirus [28]): 0.33 µg/mL (≈ 0.977 µM)
- MTL [29]: 12.5 µg/mL
- MIC (Enterovirus [30]): 0.04 µg/mL (≈ 0.118 µM)
- survival at 31 mg/kg (Mus musculus [31]): 53%
- Survivors (Mus musculus [32]): 7
- survival at 250 mg/kg (Mus musculus [33]): 93%
- MIC (Enterovirus [34]): inactive
- MIC (Enterovirus [35]): 0.26 µg/mL (≈ 0.77 µM)
- MIC (Enterovirus [36]): 0.37 µg/mL (≈ 1.1 µM)
- MIC (Enterovirus [37]): 0.5 µg/mL (≈ 1.48 µM)
- MIC (Enterovirus [38]): 1.35 µg/mL (≈ 4 µM)
- MIC (rhinovirus A2 [39]): 0.04 µg/mL (≈ 0.118 µM)
- MIC (Enterovirus [40]): 0.09 µg/mL (≈ 0.266 µM)
- MIC (Enterovirus [41]): 0.04 µg/mL (≈ 0.118 µM)
- MIC (Poliovirus 2 [42]): 0.05 µg/mL (≈ 0.148 µM)
- MIC (Poliovirus 2 [43]): 0.05 µg/mL (≈ 0.148 µM)
- Survivors (Mus musculus [44]): 16
